The target in experiment [1] is Neuronal acetylcholine receptor; alpha4/beta2 (Rattus norvegicus, UniProt P09483+P12390). The experiment is described as follows: (§1) Displacement of [3H]epibatidine from rat alpha4/beta2 nAChR expressed in HEK293 cells. In kind it is cell-based. The gist of the method: (§2)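 Membranes from HEK293 cells stably expressing rat α4β2, α3β4 or α4β4; [3H]epibatidine competition binding. IC50 converted to Ki by Cheng–Prusoff. Means of 3–5 experiments in duplicate.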

Experiment [2] concerns the target Neuronal acetylcholine receptor; alpha4/beta2 (Rattus norvegicus) (UniProt P09483+P12390). The description is as §1. It is filed as cell-based. The gist of the method:
as §2

Experiment [3] has as its target Neuronal acetylcholine receptor; alpha4/beta4 (Rattus norvegicus, UniProt P09483+P12392). The experiment can be described thus: Displacement of [3H]epibatidine from rat alpha4/beta4 nAChR expressed in HEK293 cells. In kind it is cell-based. In outline:
as §2
Background: Loss of bound radioactivity is the signal in a displacement assay; it reports binding, not function.

Experiment [4] has as its target T1, Neuronal acetylcholine receptor; alpha3/beta4 (Rattus norvegicus, UniProt P04757+P12392). The experiment can be described thus: Displacement of [3H]epibatidine from rat alpha3/beta4 nAChR expressed in HEK293 cells. In kind it is cell-based. In outline:
as §2

The nature of experiment [5]: Displacement of [3H]MLA from rat/mouse alpha7 nAChR/5HT3A expressed in tsA201 cells. In kind it is cell-based. In outline: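 [3H]MLA binding on membranes from tsA201 cells transiently expressing a chimera of rat α7 amino-terminal domain and murine 5-HT3A ion-channel domain. Ki from IC50 via Cheng–Prusoff; 3–5 experiments in duplicate.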
Experiment [6] deals with T1, Neuronal acetylcholine receptor; alpha3/beta4. The experiment is described as follows: Antagonist activity at rat alpha3/beta4 nAChR expressed in HEK293 cells assessed as inhibition of (S)-nicotine-induced activity by FLIPR membrane potential blue assay. It is filed as cell-based. The gist of the method:
(§3)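 Mouse α4β2 in stably transfected HEK293T cells and rat α3β4 in stable HEK293 cells; FLIPR Membrane Potential Blue read-out. (S)-Nicotine agonist at EC70–EC80: 1 μM for α4β2, 3 μM for α3β4. Functional IC50 from 3–5 experiments in duplicate.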

In experiment [7] the target is Nicotinic acetylcholine receptor alpha-4/beta-2 (Mus musculus, UniProt Q8R493+Q9ERK7). The experiment is described as follows: Antagonist activity at mouse alpha4/beta2 nAChR expressed in HEK293 cells assessed as inhibition of (S)-nicotine-induced activity by FLIPR membrane potential blue assay. In kind it is cell-based. The gist of the method:
as §3

The target in experiment [8] is Neuronal acetylcholine receptor subunit alpha-7 (Homo sapiens, UniProt P36544). The experiment can be described thus: Displacement of [3H]cytisine from alpha7 nAChR (unknown origin).
Experiment [9] deals with Neuronal acetylcholine receptor; alpha4/beta2 (Homo sapiens, UniProt P17787+P43681). The experiment is described as follows: Displacement of [3H]cytisine from alpha4/beta2 nAChR (unknown origin). In kind it is protein-complex assay.
A short description of experiment [10]: Selectivity ratio of Ki for rat/mouse alpha7 nAChR/5HT3A to Ki for rat alpha4/beta2 nAChR.
The target of experiment [11] is Sodium-dependent noradrenaline transporter (Homo sapiens, UniProt P23975). The experiment is described as follows: Displacement of [3H]-dopamine from human NET expressed in African green monkey COS7 cells after 10 mins. It is filed as cell-based, COS-7. In outline:
(§4)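 COS7 cells transiently transfected with human SERT, NET or DAT, assayed 40–48 h later. 30 min preincubation with compound in PBS pH 7.4 plus 0.1 mM CaCl2, 0.5 mM MgCl2; ascorbic acid 1 mM added for NET/DAT. Substrate 50 nM final: [3H]serotonin for SERT, [3H]dopamine for NET/DAT.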

Experiment [12] is filed under the species Rattus norvegicus. The experiment is described as follows: Selectivity ratio of Ki for rat alpha4/beta4 nAChR to Ki for rat alpha4/beta2 nAChR.
The species named for experiment [13] is Rattus norvegicus. The experiment can be described thus: Selectivity ratio of Ki for rat alpha3/beta4 nAChR to Ki for rat alpha4/beta2 nAChR.
Experiment [14] concerns the target Sodium-dependent serotonin transporter (Homo sapiens, UniProt P31645). The experiment can be described thus: Displacement of [3H]-serotonin from human SERT expressed in African green monkey COS7 cells after 10 mins. In kind it is cell-based, COS-7. In outline: as §4
Experiment [15] has as its target Sodium-dependent dopamine transporter (Homo sapiens, UniProt Q01959). The experiment can be described thus: Displacement of [3H]-dopamine from human DAT expressed in African green monkey COS7 cells after 10 mins. It is filed as cell-based, COS-7. In outline:
as §4

Experiment [16] deals with Mus musculus. The experiment is described as follows: Antidepressant like activity in mouse at 30 mg/kg, sc administered 20 mins before test measured for 6 mins by forced swimming test. In kind it is functional, organism-based. Details: dose 30 mg/kg. In outline: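 Mice, n = 7–8, placed singly in a 16 cm beaker holding 20 cm of water at 23.5–24.5 °C. Compound in 0.9% saline given sc at 10 mL/kg 20 min before testing. Swim distance tracked by camera over 6 min, with the first minute excluded. Analysed by one-way ANOVA with planned comparisons.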

Molecules are shown by their SMILES. Activity calls are given as the source filed them. The calls are words filed in the database; no cut-off is given here.

Sequence of Nicotinic acetylcholine receptor alpha-4/beta-2 (Q9ERK7 whole entry): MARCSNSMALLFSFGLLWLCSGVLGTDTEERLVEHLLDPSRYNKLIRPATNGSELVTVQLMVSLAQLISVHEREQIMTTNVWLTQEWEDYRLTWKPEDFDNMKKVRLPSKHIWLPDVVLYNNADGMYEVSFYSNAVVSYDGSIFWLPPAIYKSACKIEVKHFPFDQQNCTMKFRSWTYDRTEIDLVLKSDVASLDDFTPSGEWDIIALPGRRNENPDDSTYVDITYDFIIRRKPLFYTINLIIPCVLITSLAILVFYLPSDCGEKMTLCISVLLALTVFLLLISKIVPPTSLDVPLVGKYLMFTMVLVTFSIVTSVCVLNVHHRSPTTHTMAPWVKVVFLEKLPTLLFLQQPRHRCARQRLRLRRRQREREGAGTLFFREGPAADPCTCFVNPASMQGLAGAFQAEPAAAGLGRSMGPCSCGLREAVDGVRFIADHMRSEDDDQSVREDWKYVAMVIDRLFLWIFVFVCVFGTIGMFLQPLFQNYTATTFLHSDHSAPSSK
Sequence of Nicotinic acetylcholine receptor alpha-4/beta-2 (Q8R493 whole entry): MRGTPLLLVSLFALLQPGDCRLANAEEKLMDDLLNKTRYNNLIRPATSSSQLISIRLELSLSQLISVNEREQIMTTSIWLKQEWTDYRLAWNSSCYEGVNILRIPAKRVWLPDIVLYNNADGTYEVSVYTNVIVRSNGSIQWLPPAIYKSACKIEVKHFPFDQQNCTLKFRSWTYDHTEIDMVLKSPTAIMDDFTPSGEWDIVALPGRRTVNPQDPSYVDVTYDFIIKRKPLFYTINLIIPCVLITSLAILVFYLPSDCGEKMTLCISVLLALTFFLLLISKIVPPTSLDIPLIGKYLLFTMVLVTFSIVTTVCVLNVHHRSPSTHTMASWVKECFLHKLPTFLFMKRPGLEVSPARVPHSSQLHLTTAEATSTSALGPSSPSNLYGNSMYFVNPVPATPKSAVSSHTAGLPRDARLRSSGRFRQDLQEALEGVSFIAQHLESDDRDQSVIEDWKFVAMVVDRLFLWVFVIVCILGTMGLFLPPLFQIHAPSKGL
Sequence of Neuronal acetylcholine receptor; alpha4/beta4 (P09483 whole entry): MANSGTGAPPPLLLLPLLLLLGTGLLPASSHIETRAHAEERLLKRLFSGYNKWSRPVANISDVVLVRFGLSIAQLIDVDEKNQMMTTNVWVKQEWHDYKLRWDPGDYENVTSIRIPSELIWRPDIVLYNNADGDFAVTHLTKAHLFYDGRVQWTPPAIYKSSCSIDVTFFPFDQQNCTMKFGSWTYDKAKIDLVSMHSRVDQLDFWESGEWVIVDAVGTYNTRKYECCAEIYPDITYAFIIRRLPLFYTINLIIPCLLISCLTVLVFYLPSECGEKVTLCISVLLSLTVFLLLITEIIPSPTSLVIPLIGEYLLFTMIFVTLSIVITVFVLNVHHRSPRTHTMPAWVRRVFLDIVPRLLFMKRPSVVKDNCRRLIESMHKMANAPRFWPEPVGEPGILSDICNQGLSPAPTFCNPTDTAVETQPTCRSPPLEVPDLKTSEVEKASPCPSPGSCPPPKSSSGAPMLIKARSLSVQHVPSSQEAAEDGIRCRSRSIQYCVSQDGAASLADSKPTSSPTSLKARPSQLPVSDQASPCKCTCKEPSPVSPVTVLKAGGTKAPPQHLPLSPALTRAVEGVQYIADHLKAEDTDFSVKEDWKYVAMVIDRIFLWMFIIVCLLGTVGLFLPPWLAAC
Sequence of Neuronal acetylcholine receptor; alpha4/beta4 (P12392 whole entry): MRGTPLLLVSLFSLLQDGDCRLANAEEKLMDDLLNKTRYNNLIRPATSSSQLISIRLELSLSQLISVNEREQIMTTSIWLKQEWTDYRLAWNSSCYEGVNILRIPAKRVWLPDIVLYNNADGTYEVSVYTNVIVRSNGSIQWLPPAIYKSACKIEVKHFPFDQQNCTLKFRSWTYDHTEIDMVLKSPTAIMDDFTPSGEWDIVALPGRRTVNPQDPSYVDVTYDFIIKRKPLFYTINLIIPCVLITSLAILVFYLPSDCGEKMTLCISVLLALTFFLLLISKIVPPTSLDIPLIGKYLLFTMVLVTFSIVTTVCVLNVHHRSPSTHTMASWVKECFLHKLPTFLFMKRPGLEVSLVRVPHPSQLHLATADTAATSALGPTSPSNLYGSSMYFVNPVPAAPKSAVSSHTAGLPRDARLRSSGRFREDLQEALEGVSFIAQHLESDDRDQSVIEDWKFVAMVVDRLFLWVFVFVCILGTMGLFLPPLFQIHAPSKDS
Sequence of Neuronal acetylcholine receptor; alpha4/beta2 (Rattus norvegicus, UniProt P09483+P12390) (P09483 whole entry): as the sequence (P09483 whole entry) above
Sequence of Neuronal acetylcholine receptor; alpha4/beta2 (Rattus norvegicus, UniProt P09483+P12390) (P12390 whole entry): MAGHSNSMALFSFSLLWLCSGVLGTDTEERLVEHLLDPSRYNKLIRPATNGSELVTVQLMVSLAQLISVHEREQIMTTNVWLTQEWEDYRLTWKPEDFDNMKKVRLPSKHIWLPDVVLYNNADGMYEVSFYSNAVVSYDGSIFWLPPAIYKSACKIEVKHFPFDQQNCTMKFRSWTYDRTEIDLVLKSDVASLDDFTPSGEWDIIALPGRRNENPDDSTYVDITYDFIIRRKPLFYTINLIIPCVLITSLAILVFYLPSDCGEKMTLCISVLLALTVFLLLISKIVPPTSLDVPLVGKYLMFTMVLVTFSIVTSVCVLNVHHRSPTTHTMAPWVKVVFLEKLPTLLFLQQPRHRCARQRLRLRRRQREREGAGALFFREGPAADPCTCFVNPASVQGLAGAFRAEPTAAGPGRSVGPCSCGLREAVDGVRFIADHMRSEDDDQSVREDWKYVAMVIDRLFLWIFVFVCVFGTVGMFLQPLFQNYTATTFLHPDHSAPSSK
T1 sequence (P04757 whole entry): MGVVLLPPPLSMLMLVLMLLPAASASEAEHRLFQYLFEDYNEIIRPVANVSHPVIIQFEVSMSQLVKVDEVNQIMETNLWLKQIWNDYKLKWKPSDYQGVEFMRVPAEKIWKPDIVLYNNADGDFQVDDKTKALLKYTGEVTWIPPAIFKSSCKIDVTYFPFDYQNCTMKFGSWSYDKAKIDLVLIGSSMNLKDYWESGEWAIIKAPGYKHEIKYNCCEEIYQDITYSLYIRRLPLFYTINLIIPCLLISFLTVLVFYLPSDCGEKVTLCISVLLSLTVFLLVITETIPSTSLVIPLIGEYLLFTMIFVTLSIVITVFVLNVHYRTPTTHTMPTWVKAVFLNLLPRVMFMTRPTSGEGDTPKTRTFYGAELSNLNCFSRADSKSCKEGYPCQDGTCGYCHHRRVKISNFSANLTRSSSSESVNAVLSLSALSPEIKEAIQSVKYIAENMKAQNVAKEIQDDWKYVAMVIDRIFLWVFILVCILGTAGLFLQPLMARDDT
T1 sequence (P12392 whole entry): as the sequence (P12392 whole entry) above
Sequence of Neuronal acetylcholine receptor subunit alpha-7 (P36544 whole entry): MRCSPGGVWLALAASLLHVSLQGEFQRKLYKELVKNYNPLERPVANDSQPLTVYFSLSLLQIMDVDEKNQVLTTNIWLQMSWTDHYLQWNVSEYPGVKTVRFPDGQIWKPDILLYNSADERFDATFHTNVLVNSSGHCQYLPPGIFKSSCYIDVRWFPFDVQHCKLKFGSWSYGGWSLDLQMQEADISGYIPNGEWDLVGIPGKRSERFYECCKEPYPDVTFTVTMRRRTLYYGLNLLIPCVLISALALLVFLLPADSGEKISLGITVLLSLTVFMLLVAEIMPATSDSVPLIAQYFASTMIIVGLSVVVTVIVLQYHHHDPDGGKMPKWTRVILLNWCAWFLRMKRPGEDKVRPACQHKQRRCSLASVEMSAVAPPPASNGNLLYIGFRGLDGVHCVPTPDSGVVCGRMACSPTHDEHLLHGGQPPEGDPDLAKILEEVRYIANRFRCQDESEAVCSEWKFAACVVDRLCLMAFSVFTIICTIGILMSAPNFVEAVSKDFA
Sequence of Neuronal acetylcholine receptor; alpha4/beta2 (Homo sapiens, UniProt P17787+P43681) (P17787 whole entry): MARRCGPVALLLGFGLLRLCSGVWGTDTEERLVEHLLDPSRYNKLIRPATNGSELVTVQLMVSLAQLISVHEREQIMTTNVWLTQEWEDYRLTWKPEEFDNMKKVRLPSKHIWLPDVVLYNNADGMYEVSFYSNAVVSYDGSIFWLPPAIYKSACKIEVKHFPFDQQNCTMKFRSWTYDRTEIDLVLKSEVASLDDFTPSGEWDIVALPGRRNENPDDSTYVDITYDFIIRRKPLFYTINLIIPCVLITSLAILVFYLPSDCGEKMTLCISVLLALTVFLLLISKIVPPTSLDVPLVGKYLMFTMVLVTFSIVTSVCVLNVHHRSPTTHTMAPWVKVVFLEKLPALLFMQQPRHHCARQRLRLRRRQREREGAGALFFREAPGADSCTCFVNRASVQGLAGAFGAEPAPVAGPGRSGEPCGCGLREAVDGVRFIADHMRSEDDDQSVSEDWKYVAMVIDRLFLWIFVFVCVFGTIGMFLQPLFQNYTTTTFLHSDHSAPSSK
Sequence of Neuronal acetylcholine receptor; alpha4/beta2 (Homo sapiens, UniProt P17787+P43681) (P43681 whole entry): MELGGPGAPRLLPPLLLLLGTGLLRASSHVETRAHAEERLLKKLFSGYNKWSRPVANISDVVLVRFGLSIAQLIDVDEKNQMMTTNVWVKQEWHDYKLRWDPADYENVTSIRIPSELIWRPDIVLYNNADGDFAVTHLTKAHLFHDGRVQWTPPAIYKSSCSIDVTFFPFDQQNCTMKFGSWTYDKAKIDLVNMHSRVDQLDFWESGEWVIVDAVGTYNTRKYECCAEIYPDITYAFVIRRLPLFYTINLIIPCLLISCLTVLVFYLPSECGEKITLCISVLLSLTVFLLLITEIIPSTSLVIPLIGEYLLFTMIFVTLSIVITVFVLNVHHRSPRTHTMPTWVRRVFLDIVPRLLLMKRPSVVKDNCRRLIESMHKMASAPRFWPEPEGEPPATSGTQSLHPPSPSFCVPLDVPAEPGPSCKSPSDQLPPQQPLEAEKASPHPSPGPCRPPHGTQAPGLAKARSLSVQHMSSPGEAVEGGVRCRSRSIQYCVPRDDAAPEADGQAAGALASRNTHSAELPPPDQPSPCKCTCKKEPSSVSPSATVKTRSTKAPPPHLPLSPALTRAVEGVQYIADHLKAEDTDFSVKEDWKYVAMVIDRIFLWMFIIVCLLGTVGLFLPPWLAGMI

By Ki is commonly meant a measure of affinity in units of concentration, obtained from inhibition or displacement. As usually defined, the IC50 is the point on the concentration scale where inhibition reaches its midpoint. With `COc1cc2c(cc1O)CCN1CCCC21` (racemic), the Ki in experiment [1] was 100 µM; in experiment [3], 100 µM; in [4], 300 µM; in experiment [5], 500 µM. Besides, the inhibition entry in experiment [2] was “Dose-dependent effect”. In addition, the IC50 in experiment [6] is 300 µM; in experiment [7] it was 50 µM.
`COc1cc2c(cc1OC)C(c1ccccc1)N(C)CC2` (stereo unspecified) displayed an inhibition constant Ki in experiment [1] of 100 µM. Besides, the IC50 in experiment [7] is > 300 µM.
For the compound `CN1CCc2cc(O)c(O)cc2C1`, the Ki in experiment [1] is 6.8 µM; in experiment [3] it was 100 µM; in experiment [4], 100 µM; in [5] it was > 500 µM. The inhibition result in [2] is “Dose-dependent effect”. Moreover, the IC50 in experiment [6] was > 1000 µM; in experiment [7], 16 µM.
`COc1cc2c(cc1OC)C1CCCN1CC2` (racemic): the inhibitory constant (Ki) is 5.5 µM in experiment [1], 100 µM in experiment [3], 300 µM in experiment [4] and > 500 µM in experiment [5]. Further, the inhibition entry in experiment [2] was “Dose-dependent effect”. The figures for the IC50 in experiment [6] and in [7] were 100 µM and 31 µM, respectively.
For the compound `COc1cc2c(cc1O)[C@]13CCCC[C@H]1CCN3CC2` (relative stereo), the Ki was 18 µM in experiment [1], 23 µM in experiment [3], 30 µM in [4] and 5.5 µM in [5]. In addition, in experiment [2], the inhibition result was “Dose-dependent effect”. For the same compound, the figures for the IC50 in experiment [6] and in experiment [7] were 33 µM and 2.9 µM, respectively.
In experiment [8], `COc1cc2c(cc1O)CCN1CC=C3C=C[C@H](OC)C[C@]321` [ERYSODINE] returned a Ki of 7.5 µM.
In experiment [9], `COc1cc2c(cc1OC)[C@]13C[C@@H](OC)C=CC1=CCN3CC2` [ERYSOTRINE] registered a Ki of 0.6 µM.
`COc1cccc(C2c3cc(OC)c(OC)cc3CCN2C)c1` (stereo unspecified) showed a Ki in experiment [1] of 300 µM. In addition, the IC50 in experiment [7] was > 300 µM.
Take `c1c2c(cc3c1OCO3)C1CCCN1CC2` (racemic): the results for the Ki in [1], in experiment [3] and in [4] were 0.55 µM, 21 µM and 100 µM, respectively. In addition, the inhibition entry in [2] was “Dose-dependent effect”. Besides, the IC50 was found to be 100 µM in experiment [6] and 3.3 µM in [7].
As to `COc1cc2c(cc1OC)[C@]13CCCC[C@H]1CCN3CC2` (relative stereo), the Ki in [1] came to 100 µM; in experiment [3] it was 100 µM; in [4], 100 µM; in experiment [5], 30 µM. Besides, in [2], the inhibition entry is “Dose-dependent effect”. The IC50 in [6] worked out at 50 µM; in [7], 31 µM.
For `COc1cc2c(cc1O)CCN1CC[C@@H]3CCCC[C@@]231` (relative stereo), the Ki in experiment [1] is 8.5 µM; in experiment [3] it was 50 µM; in [4], 100 µM; in experiment [5] it was 20 µM. In experiment [2], the inhibition entry was “Dose-dependent effect”. The IC50 in experiment [6] is 50 µM; in experiment [7] it was 2.3 µM.
`Oc1cc2c(cc1O)C1CCCN1CC2` (racemic): the Ki in [1] came out at 11 µM; in [3], 50 µM; in [4], 100 µM; in experiment [5] it was 300 µM. In experiment [2], the inhibition entry is “Dose-dependent effect”. Also, the IC50 in [6] worked out at 1000 µM; in experiment [7], 100 µM.
As for `CN1CCc2cc3c(cc2C1)OCO3`, the Ki was found to be 1.7 µM in [1], 50 µM in experiment [3], 300 µM in [4] and 500 µM in experiment [5]. Also, the inhibition result in [2] is “Dose-dependent effect”. The IC50 in [6] was 300 µM; in [7], 2.6 µM.
As for `COc1cc2c(cc1O)CCN(C)C2`, the Ki in experiment [1] was 10 µM; in experiment [3], 100 µM; in experiment [4], 300 µM; in experiment [5] it was > 500 µM. Also, in [2], the inhibition entry is “Dose-dependent effect”. For the same compound, the IC50 in experiment [6] turned out to be 1000 µM; in experiment [7] it was 33 µM.
Regarding `COc1cc2c(cc1O)C1CCCN1CC2` (racemic), the Ki in experiment [1] turned out to be 3.4 µM; in experiment [3], 100 µM; in experiment [4], 100 µM; in [5], 300 µM. Also, the inhibition result in [2] was “Dose-dependent effect”. The IC50 came out at 300 µM in [6] and 23 µM in [7].
`COc1cc2c(cc1OC)C(C1CCCCC1)N(C)CC2` (stereo unspecified): affinity in [1] was put at a Ki of 300 µM. Also, in experiment [7], the IC50 is > 300 µM.
Consider `CO[C@H]1CC=C2CCN3CCC4=C(CC(=O)OC4)[C@]23C1`, for which the affinity in experiment [8] corresponds to a Ki of 10.5 µM.
For the compound `CCCCC1c2cc(OC)c(OC)cc2CCN1C` (stereo unspecified), the Ki in experiment [1] worked out at 30 µM. Moreover, in [7], the IC50 was > 300 µM.
The like results for `COc1ccc(C2c3cc(OC)c(OC)cc3CCN2C)cc1OC` (stereo unspecified) were, in that order, > 300 µM and > 300 µM.
With `COc1cc2c(cc1O)CN(C)CC2`, the Ki in experiment [1] was 1.7 µM; in experiment [3], 100 µM; in experiment [4], 300 µM; in [5] it was > 500 µM. The inhibition entry in [2] is “Dose-dependent effect”. In addition, the IC50 in experiment [6] was > 1000 µM; in experiment [7] it was 4.4 µM.
Consider `COc1cc2c(cc1OC)CN(C)CC2`, for which the Ratio Ki in experiment [10], in [12] and in [13] was > 300 each time. Besides, the Ki in experiment [1] was 0.87 µM; in [11], 129 µM; in [3], 300 µM; in experiment [4], 300 µM; in experiment [5], > 500 µM; in experiment [14] it was 46.7 µM. Further, in experiment [15], the Ki was > 10000 µM. In [2], the inhibition entry was “Dose-dependent effect”. In addition, the figures for the half-maximal inhibitory concentration (IC50) in experiment [6] and in experiment [7] were 100 µM and 12 µM, respectively. For the same compound, the result in [16] was Active.
With `c1c2c(cc3c1OCO3)[C@]13CCCC[C@H]1CCN3CC2` (relative stereo), the Ki turned out to be 7.3 µM in experiment [1], 50 µM in experiment [3], 30 µM in experiment [4] and 18 µM in experiment [5]. Also, the inhibition result in experiment [2] is “Dose-dependent effect”. The values for the IC50 in experiment [6] and in experiment [7] were 50 µM and 9.2 µM, respectively.
With `Oc1cc2c(cc1O)[C@]13CCCC[C@H]1CCN3CC2` (relative stereo), the Ki in experiment [1] stood at 1.5 µM; in experiment [3] it was 19 µM; in experiment [4], 30 µM; in experiment [5], 7.3 µM. For the same compound, in experiment [2], the inhibition result is “Dose-dependent effect”. Further, the IC50 in experiment [6] was found to be 50 µM; in experiment [7], 0.58 µM.
In the case of `CCC1c2cc(OC)c(OC)cc2CCN1C` (stereo unspecified), the Ki in experiment [1] was 300 µM. Besides, the IC50 in experiment [7] is > 300 µM.

(Values after ChEMBL document CHEMBL3233008, “Design, synthesis, and biological evaluation of Erythrina alkaloid analogues as neuronal nicotinic acetylcholine receptor antagonists” (J Med Chem, 2013).)
